Source: ChEMBL document CHEMBL4627320, “Discovery of CRBN E3 Ligase Modulator CC-92480 for the Treatment of Relapsed and Refractory Multiple Myeloma” (J Med Chem, 2020)
The source made the active and inactive calls. The rule behind the calls is not given here.

Key:
[1] = target: Protein cereblon/Zinc finger protein Aiolos (Homo sapiens, UniProt Q96SW2+Q9UKT9); experiment: Induction of CRBN-mediated pLOC-ePL-tagged aiolos (unknown origin) degradation in human DF15 cells assessed as minimum protein remaining incubated for 4 hrs by luminescence based beta-galactosidase enzyme fragmentation complementation assay; assay type: cell-based
[2] = (§1) Antiproliferative activity against lenalidomide-resistant human H929-R10-1 cells incubated for 5 days by CellTiter-Glo assay; assay type: functional; details: 120 h
Outline: (§2)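 H929 R10-1 cells kept in log phase at 37°C, 5% CO₂, and plated at 5000 cells/well. Compounds were added as 10-point duplicate curves starting at 10µM with 1:3 dilutions, in 0.1% DMSO, final volume 40µl. Plates were incubated for 5 days. Viability was read by CellTiter-Glo luminescence after 1 h at room temperature in the dark. IC50 is the mean of ≥3 separate determinations.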

[3] = target: Adrenergic receptor alpha-1 (Homo sapiens) (UniProt P35348+P25100+P35368); experiment: Inhibition of adrenergic receptor alpha1 (unknown origin) at 10 uM relative to control; assay type: protein assay
D(2) dopamine receptor [4] = target: T1, D(2) dopamine receptor (Homo sapiens, UniProt P14416); experiment: Inhibition of D2S (unknown origin) at 10 uM relative to control
[5] = target: Protein cereblon/Eukaryotic peptide chain release factor GTP-binding subunit ERF3A (Homo sapiens, UniProt P15170+Q96SW2); experiment: Induction of CRBN-mediated pLOC-ePL-tagged GSPT1 (unknown origin) degradation in human DF15 cells assessed as minimum protein remaining incubated for 4 hrs by luminescence based beta-galactosidase enzyme fragmentation complementation assay; assay type: cell-based
PBMC = experiment: Cytotoxicity against PBMC (unknown origin); assay type: cell-based
[6] = target: D(2) dopamine receptor (Rattus norvegicus) (UniProt P61169); experiment: In vivo agonist activity at D2S in rat assessed as suppression of gut motility administered daily for 7 days; assay type: functional, organism-based
D(2) dopamine receptor [7] = target: T1, D(2) dopamine receptor; experiment: Agonist activity at D2S (unknown origin)
[8] = Solubility of the compound; assay type: physicochemical
[9] = target: Protein cereblon/DNA damage-binding protein 1 (Homo sapiens, UniProt Q96SW2); experiment: Displacement of Cy5-conjugated CELMoD from N-terminal 6-His tagged CRBN (1 to 442 residues) (unknown origin)/DDB1 (1 to 1140 residues) (unknown origin) incubated for 10 mins by FRET assay; assay type: protein assay
Homo sapiens [10] = organism: Homo sapiens; experiment: as §1; assay type: functional; outline: as §2
Homo sapiens [11] = organism: Homo sapiens; experiment: Induction of apoptosis in lenalidomide-resistant human H929-R10-1 cells assessed as caspase3 induction at 1 uM measured over 150 hrs by live cell imaging analysis; assay type: functional
Outline: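 Lenalidomide-refractory H929 R10-1 cells were treated at concentrations from 1 nM to 1 μM. Caspase-3 induction was quantified by live-cell imaging over 150 h.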

Homo sapiens [12] = organism: Homo sapiens; experiment: Induction of apoptosis in lenalidomide-resistant human H929-R10-1 cells assessed as increase in cleaved caspase3 level at 1 to 100 nM after 72 hrs by Western blot analysis; assay type: functional
Outline: (§3)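 H929 R10-1 cells treated with DMSO or compound (1–100 nM) for 72 h, washed in PBS, lysed in NP-40/Tris pH 8 buffer with protease and phosphatase inhibitors; clarified lysates immunoblotted for p27, cleaved caspase-1, -3, -7 and cleaved PARP, with β-tubulin, using fluorescent secondary antibodies.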

Homo sapiens [13] = organism: Homo sapiens; experiment: Induction of apoptosis in lenalidomide-resistant human H929-R10-1 cells assessed as increase in cleaved caspase1 level at 1 to 100 nM after 72 hrs by Western blot analysis; assay type: functional; outline: as §3
Homo sapiens [14] = organism: Homo sapiens; experiment: Induction of apoptosis in lenalidomide-resistant human H929-R10-1 cells assessed as increase in cleaved PARP level after 72 hrs by Western blot analysis; assay type: functional; outline: as §3
Homo sapiens [15] = organism: Homo sapiens; experiment: Induction of apoptosis in lenalidomide-resistant human H929-R10-1 cells assessed as p27 stabilization at 1 to 100 nM after 72 hrs by Western blot analysis; assay type: functional; outline: as §3
Homo sapiens [16] = organism: Homo sapiens; experiment: Induction of apoptosis in lenalidomide-resistant human H929-R10-1 cells assessed as increase in cleaved caspase7 level at 1 to 100 nM after 72 hrs by Western blot analysis; assay type: functional; outline: as §3

Row | EC50 [1] [nM] | inhibition [3] [%] | inhibition (D(2) dopamine receptor [4]) [%] | SMILES | IC50 [2] [nM] | also measured
1 | 0.4 | 99 | 98 | O=C1CCC(N2Cc3c(OCc4ccc(CN5CCN(c6ccccn6)CC5)cc4)cccc3C2=O)C(=O)N1 (stereo not given) | 4.6 | –
2 | 7.5 | – | – | O=C1CCC(N2Cc3c(OCc4ccccc4)cccc3C2=O)C(=O)N1 (stereo not given) | > 10000 | –
3 | 0.5 | – | – | COc1ccc(N2CCN(Cc3ccc(COc4cccc5c4CN(C4CCC(=O)NC4=O)C5=O)cc3)CC2)cc1 (stereo not given) | 7.1 | EC50 [5]: > 10000 nM; Activity (PBMC): Non-Toxic
4 | 1 | 40.4 | 78.4 | CC1CCN(Cc2ccc(COc3cccc4c3CN(C3CCC(=O)NC3=O)C4=O)cc2)CC1 (stereo not given) | 35.1 | –
5 | 0.4 | 25.2 | 32.9 | NC(=O)c1ccc(N2CCN(Cc3ccc(COc4cccc5c4CN(C4CCC(=O)NC4=O)C5=O)cc3)CC2)cn1 (stereo not given) | 3.5 | –
6 | 0.3 | – | – | CC(C)N1CCN(Cc2ccc(COc3cccc4c3CN(C3CCC(=O)NC3=O)C4=O)cc2)CC1 (stereo not given) | 35.1 | –
7 | 0.3 | – | – | O=C1CCC(N2Cc3c(OCc4ccc(CN5CCN(c6c(F)cccc6F)CC5)cc4)cccc3C2=O)C(=O)N1 (stereo not given) | 4 | EC50 [5]: > 10000 nM; Activity (PBMC): Non-Toxic
8 | 0.3 | – | – | O=C1CCC(N2Cc3c(OCc4ccc(C(=O)N5CCN(c6ccc(F)cc6)CC5)cc4)cccc3C2=O)C(=O)N1 (stereo not given) | 3.7 | solubility [8]: < 7 µg/mL
9 | > 10000 | – | – | CN1C(=O)CCC(N2Cc3c(OCc4ccc(CN5CCN(c6ccc(F)cc6F)CC5)cc4)cccc3C2=O)C1=O (stereo not given) | 632 | EC50 [5]: > 10000 nM; IC50 [9]: 28000 nM
10 | 0.6 | 41.5 | 95.4 | O=C1CCC(N2Cc3c(OCc4ccc(CN5CCC(C(F)(F)F)CC5)cc4)cccc3C2=O)C(=O)N1 (stereo not given) | 8.3 | –
11 | 0.1 | 102 | 99.1 | O=C1CCC(N2Cc3c(OCc4ccc(CN5CCN(c6ccc(F)cc6F)CC5)cc4)cccc3C2=O)C(=O)N1 (racemic) | 1.7 | EC50 [5]: > 10000 nM; IC50 [9]: 55.1 to 502 nM; Activity [6]: Active; Activity (PBMC): Non-Toxic; EC50 (D(2) dopamine receptor [7]): 16 nM
12 | 0.7 | 97.7 | 90.8 | O=C1CCC(N2Cc3c(OCc4ccc(CN5CCN(c6ccc(F)cn6)CC5)cc4)cccc3C2=O)C(=O)N1 (stereo not given) | 7.4 | –
13 | > 100 | – | – | C[C@@]1(N2Cc3c(OCc4ccc(CN5CCN(c6ccc(F)cc6F)CC5)cc4)cccc3C2=O)CCC(=O)NC1=O | > 5000 | IC50 [9]: 9620 nM
14 | – | – | – | Nc1cccc2c1CN(C1CCC(=O)NC1=O)C2=O (stereo not given) | – | Activity (Homo sapiens [10]): inactive; Activity (Homo sapiens [11]): Active
15 | 0.1 | – | – | O=C1CC[C@H](N2Cc3c(OCc4ccc(CN5CCN(c6ccc(F)cc6F)CC5)cc4)cccc3C2=O)C(=O)N1 | 3.8 | IC50 [9]: 37 nM
16 | – | – | – | Nc1cccc2c1C(=O)N(C1CCC(=O)NC1=O)C2=O (stereo not given) | – | Activity (Homo sapiens [10]): inactive; Activity (Homo sapiens [12]): inactive; Activity (Homo sapiens [13]): inactive; Activity (Homo sapiens [14]): inactive; Activity (Homo sapiens [15]): inactive; Activity (Homo sapiens [16]): inactive; Activity (Homo sapiens [11]): Active
17 | – | – | – | Cc1ccc(NC(=O)NCc2ccc3c(c2)CN(C2CCC(=O)NC2=O)C3=O)cc1Cl (stereo not given) | – | Activity (Homo sapiens [10]): Active; IC50 (PBMC): > 5000 nM
18 | 0.1 | – | – | O=C1CCC(N2Cc3c(OCc4ccc(CN5CCN(c6ccc(Cl)cc6)CC5)cc4)cccc3C2=O)C(=O)N1 (stereo not given) | 3.6 | EC50 [5]: > 10000 nM; Activity (PBMC): Non-Toxic

Row | SMILES | EC50 [1] [nM] | inhibition [3] [%] | inhibition (D(2) dopamine receptor [4]) [%] | IC50 [2] [nM] | also measured
19 | N#Cc1ccc(N2CCN(Cc3ccc(COc4cccc5c4CN(C4CCC(=O)NC4=O)C5=O)cc3)CC2)c(F)c1 (stereo not given) | 0.1 | 67 | 54.5 | 1.7 | Activity [6]: inactive; EC50 (D(2) dopamine receptor [7]): > 10000 nM
